Experiment [1] deals with Trichoplusia ni. Briefly: Oviposition deterrent activity against adult female Trichoplusia ni (cabbage looper) moths introduced along with male moths into oviposition cage containing compound pretreated cabbage leaves assessed as eggs laying on the leaf disks at 0.25% after 48 hr by oviposition choice bioassay. In kind it is functional. The method in brief: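 Choice test with moths from larvae reared on normal diet from neonate to pupation. Pupae were sexed and held separately until emergence. Cabbage leaves were treated with test substance at 0.25% or left as control, and eggs per leaf were counted after 48 h. ODI = [(C − T)/(C + T)] × 100 from egg numbers on control and treated leaves.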

In experiment [2] the test system is Trichoplusia ni. In words: Feeding deterrent activity against freshly molted third-instar larval stage of Trichoplusia ni (cabbage looper), Trichoplusia ni at 50 ug/cm'2 after 3 to 5 hr by leaf disk choice bioassay. It counts as functional. The method, boiled down:
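Leaf disk choice with freshly molted third instar larvae starved 4–5 h. One disk was painted on each side with 10 µL solution giving 50 µg/cm², the other with carrier solvent. Twenty-five larvae per treatment, stopped at ~50% control disk consumption (3–5 h). Deterrence = [(C − T)/(C + T)] × 100 from consumed areas; mean ± SE, Tukey's test p < 0.05.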

For experiment [3], the system named is Trichoplusia ni. In words: Feeding deterrent activity against freshly molted third-instar larval stage of Trichoplusia ni (cabbage looper) after 3 to 5 hr by leaf disk choice bioassay. It counts as functional, organism-based. The method, boiled down:
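Choice test: freshly molted third instar larvae, starved 4–5 h, offered two leaf disks, one painted on each side with 10 µL test solution and one with carrier solvent only. Twenty-five larvae per treatment. Ended when ~50% of the control disk was eaten (normally 3–5 h). Consumed areas measured. DC50 derived by linear regression of at least four concentrations (3.12–25 µg/cm²).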

Experiment [4] concerns Trichoplusia ni. In words: Toxicity against third-instar larval stage of Trichoplusia ni (cabbage looper) assessed as mortality at 0.25% measured after 24 hr by contact toxicity bioassay. In kind it is functional. The method in brief:
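Third-instar larvae were sprayed directly with test solution at 0.25% in filter-paper-lined Petri dishes. They were then moved to dishes holding a small piece of artificial diet. Mortality was scored 24 h after spraying. The test applied only to compounds giving >50% feeding deterrence at 50 µg/cm².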

Molecules are shown by their SMILES.

With `CCCOc1cccc(OC)c1` [1-methoxy-3-propoxybenzene], the Activity in the experiment on Trichoplusia ni [1] came to 70.2%; in the experiment with Trichoplusia ni [2] it was 54.8%. In the experiment with Trichoplusia ni [3], this compound returned a DC50 of 61.5 microg/cm2. Further, the mortality with Trichoplusia ni [4] came out at 16.7%.
The matching figures for `CCCCOc1ccccc1OCC` [1-ethoxy-2-butoxybenzene]: 28.7%, 71%, 24.1 microg/cm2 and 6.7%.
The matching figures for `CCCCOc1cccc(OCC)c1` [1-butyloxy-3-ethoxybenzene]: 25.9%, 84.1%, 14.4 microg/cm2 and 30%.
On the same counts, the results for `CCOc1cccc(OCCC(C)C)c1` [1-isopentyloxy-3-ethoxybenzene] are 35.7%, 82.6%, 19.8 microg/cm2 and 20.8%.
Regarding `CCCOc1cccc(OCCC)c1` [1,3-DIPROPOXYBENZENE], the Activity in the experiment with Trichoplusia ni [1] was found to be 33%; with Trichoplusia ni [2] it was 96.9%. This compound yielded a DC50 with Trichoplusia ni [3] of 26.8 microg/cm2. For the same compound, the mortality in the experiment on Trichoplusia ni [4] was 76.7%.
Turning to `C=CCOc1ccccc1OC` [1-allyloxy-2-methoxybenzene], the Activity amounted to 66.7% in the experiment with Trichoplusia ni [1] and 67.8% with Trichoplusia ni [2]. This compound also returned a DC50 in the experiment on Trichoplusia ni [3] of 30 microg/cm2. Also, in the experiment on Trichoplusia ni [4], the mortality was 23.3%.
As to `CCOc1cccc(OCC)c1` [1,3-DIETHOXYBENZENE], the Activity is given as 3.4% in the experiment with Trichoplusia ni [1] and 89.4% in the experiment with Trichoplusia ni [2]. This compound returned a DC50 in the experiment on Trichoplusia ni [3] of 28.7 microg/cm2. Also, the mortality with Trichoplusia ni [4] turned out to be 36.7%.
On the same counts, the results for `C=CCOc1ccc(OCCC)cc1` [1-allyloxy-4-propoxybenzene] are 5.4%, 82.4%, 27.9 microg/cm2 and 10%.
As for `CCCOc1ccc(O)cc1` [1-hydroxy-4-propoxybenzene], the Activity in the experiment on Trichoplusia ni [2] is recorded as -28%.
On to `C=CCOc1ccc(OCC=C)cc1` [1,4-DIALLYLOXYBENZENE], for which the Activity stood at 14.1% in the experiment with Trichoplusia ni [1] and 96.9% in the experiment with Trichoplusia ni [2]. Besides, in the experiment with Trichoplusia ni [3], the DC50 stood at 23.9 microg/cm2. For the same compound, in the experiment on Trichoplusia ni [4], the mortality is recorded as 16%.
On the same counts, the results for `CCCCCOc1ccccc1OCC` [1-ethoxy-2-pentoxybenzene] are 28.7%, 71%, 24.1 microg/cm2 and 6.7%.
Turning to `CCOc1ccc(O)cc1` [1-hydroxy-4-ethoxybenzene], the Activity in the experiment with Trichoplusia ni [2] worked out at 29.8%.
Turning to `C=CCOc1ccccc1O` [1-hydroxy-2-allyloxybenzene], the Activity with Trichoplusia ni [2] is 31.1%.
As to `CCCOc1ccc(OC)cc1` [1-methoxy-4-propoxybenzene], the figures for the Activity in the experiment with Trichoplusia ni [1] and with Trichoplusia ni [2] were 6% and 53.4%, respectively. The compound also showed a DC50 in the experiment with Trichoplusia ni [3] of 34.6 microg/cm2. Moreover, in the experiment on Trichoplusia ni [4], the mortality came to 23.3%.
On the same counts, the results for `CCCCCOc1cccc(OCCC)c1` [1-propoxy-3-pentoxybenzene] are 2.7%, 98%, 21.5 microg/cm2 and 50%.
On the same counts, the results for `COc1ccc(OCCC(C)C)cc1` [1-isopentyloxy-4-methoxybenzene] are 22.9%, 100%, 5.8 microg/cm2 and 18.8%.
In the case of `CCCCCOc1ccc(OCCC)cc1` [1-propoxy-4-pentoxybenzene], the results for the Activity in the experiment on Trichoplusia ni [1] and with Trichoplusia ni [2] were 9.6% and 53.4%, respectively. Besides, in the experiment on Trichoplusia ni [3], the DC50 turned out to be 39.7 microg/cm2. Further, in the experiment with Trichoplusia ni [4], the mortality was 53.1%.
As to `CCCOc1cccc(O)c1` [1-hydroxy-3-propoxybenzene], in the experiment on Trichoplusia ni [2], the Activity is reported as 4%.
On the same count and under the same terms, then `CCOc1ccccc1OC` [1-methoxy-2-ethoxybenzene], with 23.5%.
Regarding `CC(C)CCOc1ccccc1OCCC(C)C` [1,2-DIISOPENTOXYBENZENE], the results for the Activity in the experiment on Trichoplusia ni [1] and with Trichoplusia ni [2] were 11.5% and 69.9%, respectively. The same compound returned a DC50 in the experiment with Trichoplusia ni [3] of 19.6 microg/cm2. Besides, the mortality in the experiment with Trichoplusia ni [4] is on record as 40%.
In the case of `CC(C)CCOc1cccc(OCCC(C)C)c1` [1,3-DIISOPENTOXYBENZENE], the Activity with Trichoplusia ni [2] is given as -12.2%.
The same measure, in the same setting: with `COc1cccc(OC)c1` [1,3-DIMETHOXYBENZENE] the figure was 20.4%.
As for `CCCOc1ccc(OCCC)cc1` [1,4-DIPROPOXYBENZENE], the Activity is 11.8% in the experiment with Trichoplusia ni [1] and 96% with Trichoplusia ni [2]. The same compound had a DC50 in the experiment with Trichoplusia ni [3] of 20.3 microg/cm2. The mortality with Trichoplusia ni [4] came out at 22.6%.
With `CCCCOc1ccccc1OC` [1-methoxy-2-butoxybenzene], the Activity in the experiment on Trichoplusia ni [2] came to 23.5%.
For `CCOc1ccc(OCCC(C)C)cc1` [1-isopentyloxy-4-ethoxybenzene], the Activity in the experiment on Trichoplusia ni [1] was 22.9%; with Trichoplusia ni [2], 100%. In the experiment on Trichoplusia ni [3], this compound came in with a DC50 of 5.8 microg/cm2. For the same compound, the mortality in the experiment on Trichoplusia ni [4] amounted to 18.8%.
For `COc1cccc(O)c1` [1-hydroxy-3-methoxybenzene], the Activity in the experiment with Trichoplusia ni [2] is given as 44.7%.
In the case of `CCCCO[C@H]1C=CC[C@H]1CCO` (racemic), the Activity in the experiment on Trichoplusia ni [2] came to 41.6%.
For the compound `C=CCOc1ccc(OCCCC)cc1` [1-allyloxy-4-butoxybenzene], the Activity in the experiment with Trichoplusia ni [1] worked out at 16.8%; with Trichoplusia ni [2] it was 84%. In the experiment on Trichoplusia ni [3], this compound yielded a DC50 of 22.6 microg/cm2. In the experiment with Trichoplusia ni [4], the mortality was found to be 10%.
Take `COc1ccccc1OC` [1,2-DIMETHOXYBENZENE]: the Activity with Trichoplusia ni [2] stood at 26%.
Same read-out and setting: then `CCOc1ccccc1OCC` [1,2-DIETHOXYBENZENE], with -2.1%.
Take `CCCCCOc1ccc(OCCCC)cc1` [1-butyloxy-4-pentoxybenzene]: the Activity in the experiment on Trichoplusia ni [1] came out at 50.1%; with Trichoplusia ni [2], 83.4%. Further, in the experiment on Trichoplusia ni [3], the DC50 came out at 14.5 microg/cm2. Further, the mortality in the experiment with Trichoplusia ni [4] worked out at 58.1%.
The matching figures for `C=CCOc1ccc(OCCC(C)C)cc1` [1-allyloxy-4-isopentoxybenzene]: 18.8%, 75.1%, 15.7 microg/cm2 and 7%.
For `CCCCCCCCCO[C@H]1C=CC[C@H]1CCO` (racemic), the Activity in the experiment on Trichoplusia ni [2] came out at 45.2%.
`CCCCCOc1ccccc1OCCC(C)C` [1-isopentoxy-2-pentoxybenzene]: the Activity was 29.4% with Trichoplusia ni [1] and 66.9% in the experiment with Trichoplusia ni [2]. In the experiment with Trichoplusia ni [3], the DC50 is 32.5 microg/cm2. In addition, the mortality in the experiment with Trichoplusia ni [4] was 10%.
For `CCCCCOc1ccccc1OC` [1-methoxy-2-pentoxybenzene], in the experiment on Trichoplusia ni [2], the Activity is listed as 23.5%.
Regarding `C=CCOc1ccc(OC)cc1` [1-allyloxy-4-methoxybenzene], the results for the Activity with Trichoplusia ni [1] and with Trichoplusia ni [2] were 5.4% and 82.4%, respectively. In addition, the DC50 in the experiment on Trichoplusia ni [3] is reported as 27.9 microg/cm2. Also, in the experiment on Trichoplusia ni [4], the mortality was determined as 10%.
On the same counts, the results for `CCCOc1ccccc1OCCC(C)C` are 29.4%, 66.9%, 32.5 microg/cm2 and 10%.
For the compound `CC(C)CCOc1ccc(OCCC(C)C)cc1` [1,4-DIISOPENTOXYBENZENE], the Activity in the experiment with Trichoplusia ni [2] worked out at 44%.
The same measure, in the same setting: with `OCC[C@@H]1CC=C[C@@H]1O` (racemic) the figure was 36.6%; with `CCOc1cccc(O)c1` [1-hydroxy-3-ethoxybenzene], -18.7%; with `CCCCOc1ccccc1O` [1-hydroxy-2-butoxybenzene], 12%.
The same measure, in the same setting: with `CCOc1ccccc1O` [1-hydroxy-2-ethoxybenzene] the figure was -5.3%; with `COc1ccc(OC)cc1` [1,4-DIMETHOXYBENZENE], 9.9%.
On the same count and under the same terms, then `CC(C)CCOc1cccc(O)c1` [1-hydroxy-3-isopentoxybenzene], with -5.8%; and `CCCOc1ccccc1OC` [1-methoxy-2-propoxybenzene], with 23.5%.
For the compound `CCCOc1ccccc1O` [1-hydroxy-2-propoxybenzene], the Activity in the experiment with Trichoplusia ni [2] was -12%.
As to `CCCCCCCCCO[C@H]1C=CC[C@H]1CCOCCC(C)C` (racemic), the Activity in the experiment with Trichoplusia ni [2] worked out at 22%.
On to `COCC[C@@H]1CC=C[C@@H]1OC` (racemic), for which the Activity in the experiment with Trichoplusia ni [2] is given as -17.6%.
With `CC(C)CCOc1ccc(O)cc1` [1-hydroxy-4-isopentoxybenzene], the Activity in the experiment on Trichoplusia ni [2] was 29.5%.
The same measure, in the same setting: then `COc1ccccc1O` [GUAIACOL], with -7.5%; and `CCOCC[C@@H]1CC=C[C@@H]1OCC` (racemic), with -17.8%; and `COc1ccc(O)cc1` [MEQUINOL], with -26.5%.
Take `CCCOc1ccccc1OCCC` [1,2-DIPROPOXYBENZENE]: the Activity in the experiment on Trichoplusia ni [2] is on record as 26.2%.

As usually defined, the mortality is the share of the test organisms that died.

(Values after ChEMBL document CHEMBL3046326, “Screening of dialkoxybenzenes and disubstituted cyclopentene derivatives against the cabbage looper, Trichoplusia ni, for the discovery of new feeding and oviposition deterrents” (J Agric Food Chem, 2007).)
